From ChEMBL document CHEMBL1671655, “Anidulafungin is fungicidal and exerts a variety of postantifungal effects against Candida albicans, C. glabrata, C. parapsilosis, and C. krusei isolates” (2009)
≈ marks a conversion by molar mass, not a printed value. Calls of active or inactive are those of the source. The rule behind the calls is not given here. Starred links: 1 amine or outer side, 2 acyl side, 3 side chain; linkers in the order of their positions; H or OH if unused. Positions of bridges follow the written chain, without caps; N, C: chain ends. Non-standard residues stand in square brackets, D forms with d. Residues, ends and D or L forms follow the SMILES beside them. *: point of attachment. pTerphenylCO(4''-OnC5H11) = CCCCCOc1ccc(-c2ccc(-c3ccc(C(=O)*)cc3)cc2)cc1; Orn(4R-OH,5R-OH) = O=C([C@H](C[C@@H](O)[C@@H](O)N[*:3])N[*:1])[*:2]; hTyr(3S-OH,4S-OH) = N[C@H](C(=O)O)[C@H](O)[C@@H](O)c1ccc(O)cc1; Pro(3S-OH,4S-Me) = C[C@H]1CN[C@H](C(=O)O)[C@H]1O; Hyp = O=C(O)[C@@H]1C[C@@H](O)CN1

Legend:
Candida albicans [1] = assay: Fungicidal activity against Candida albicans ATCC 90028 assessed as log reduction in bacterial count at 16 times MIC after drug exposure for 1 hr followed by washout measured after 48 hrs in the absence of drug by PAFE study; assay type: functional
In short: (§1)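 Inoculum of about 1 x 10^5 to 5 x 10^5 CFU/ml in MOPS-buffered RPMI (pH 7.0), shaken at 35°C and exposed to drug for 1 h. Cells then washed and centrifuged three times and resuspended in drug-free warm RPMI. Samples plated on SDA at 0, 2, 4, 8, 12, 24 and 48 h, with CFU counted after 48 h at 35°C. Run twice per isolate; values are means.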

Candida albicans [2] = assay: Increase in susceptibility to SDS in Candida albicans ATCC 90028 assessed as cell wall damage at 4 times MIC after 1 hr relative to control; assay type: functional, organism-based
In short: (§2)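 Cells recovered 8 h after a 1-h drug exposure were grown in YPD with 1% glucose to exponential phase and adjusted to OD599 0.1. Undiluted culture and 10-fold serial dilutions were spotted onto YPD plates containing SDS (0.01 to 0.04%), then incubated 72 h at 30°C. Growth compared with unexposed control cells; triplicate.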

Candida albicans [3] = assay: Antifungal activity against Candida albicans isolate 1 assessed as time period for bacterial growth inhibition at 4 times MIC after 1 hr drug exposure; assay type: functional; in short: as §1
Candida albicans [4] = assay: Increase in susceptibility to SDS in Candida albicans isolate 1 assessed as cell wall damage at 4 times MIC after 1 hr relative to control; assay type: functional, organism-based; in short: as §2
Nakaseomyces glabratus [5] = assay: Fungicidal activity against Candida glabrata isolate 1 assessed as log reduction in bacterial count at MIC after 48 hrs by time-kill analysis; assay type: functional; conditions: isolate 1, 48 h
In short: (§3)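 Isolates subcultured twice on SDA, suspended to 0.5 McFarland, giving ~1 x 10^5 to 5 x 10^5 CFU/ml in MOPS-buffered RPMI 1640 (pH 7.0) with or without drug at multiples of MIC (MIC by CLSI M27-A3). Tubes shaken at 35°C with continuous drug. Sampled at 0–48 h, diluted 10-fold and plated on SDA; CFU counted after 48 h at 35°C. Run twice per isolate; means.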

Nakaseomyces glabratus [6] = assay: Fungicidal activity against Candida glabrata isolate 1 assessed as log reduction in bacterial count at 16 times MIC after 48 hrs by time-kill analysis; assay type: functional; conditions: isolate 1, 48 h; in short: as §3
[7] = test system: Meyerozyma guilliermondii; assay: Antifungal activity against Candida guilliermondii by NCCLS M27A broth microdilution method; assay type: functional
Candida albicans [8] = assay: Fungicidal activity against Candida albicans isolate 2 assessed as log reduction in bacterial count at 16 times MIC after drug exposure for 1 hr followed by washout measured after 48 hrs in the absence of drug by PAFE study; assay type: functional
In short: (§4)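 Starting inoculum ~1 x 10^5 to 5 x 10^5 CFU/ml in MOPS-buffered RPMI 1640 (pH 7.0) with drug at multiples of the CLSI M27-A3 MIC. After 1 h at 35°C, cells washed and centrifuged three times at 1,400 x g for 10 min, then resuspended in warm drug-free RPMI. Shaken at 35°C and plated on SDA at 0–48 h; CFU counted after 48 h. Run twice per isolate; means.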

Nakaseomyces glabratus [9] = assay: Fungicidal activity against Candida glabrata isolate 1 assessed as log reduction in bacterial count at 16 times MIC after drug exposure for 1 hr followed by washout measured after 48 hrs in the absence of drug by PAFE study; assay type: functional; in short: as §4
Nakaseomyces glabratus [10] = assay: Antifungal activity against Candida glabrata isolate 1 assessed as time period for bacterial growth inhibition at 4 times MIC after 1 hr drug exposure; assay type: functional; in short: as §1
Candida albicans [11] = assay: Antifungal activity against Candida albicans isolate 1 coincubated with mouse J774 macrophages assessed as macrophage induced bacterial cell killing at 4 times MIC (reference value: 14 +/- 8 %); assay type: functional
Candida parapsilosis [12] = assay: Fungicidal activity against Candida parapsilosis isolate S assessed as log reduction in bacterial count at MIC after 48 hrs by time-kill analysis; assay type: functional; conditions: Lodderomyces parapsilosis
In short: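 Isolates subcultured twice on SDA, then suspended to 0.5 McFarland and diluted into RPMI 1640 (MOPS, pH 7.0) with or without anidulafungin, giving about 1 x 10^5 to 5 x 10^5 CFU/ml. Tubes were shaken at 35°C. Samples were taken at 0, 2, 4, 8, 12, 24 and 48 h, serially diluted 10-fold, plated on SDA, and CFU counted after 48 h at 35°C. Each isolate was run twice; mean values.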

Candida albicans [13] = assay: Antifungal activity against Candida albicans ATCC 90028 by CLSI M27-A3 broth microdilution method; assay type: functional
In short: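 CLSI M27-A3 broth microdilution in RPMI 1640 buffered to pH 7.0 with MOPS. Starting inoculum 0.5 x 10^3 to 2.5 x 10^3 cells/ml, incubated at 35°C. MIC read as the lowest concentration giving >50% growth reduction versus control. Each isolate tested on at least three occasions.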

Pichia kudriavzevii [14] = assay: Increase in susceptibility to SDS in Candida krusei isolate ATCC 6258 assessed as cell wall damage at 16 times MIC after 1 hr relative to control; assay type: functional, organism-based; in short: as §2
Nakaseomyces glabratus [15] = assay: Increase in susceptibility to calcofluor white in Candida glabrata isolate 1 assessed as cell wall damage at MIC after 1 hr relative to control; assay type: functional, organism-based
In short: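 Cells recovered 8 h after a 1-h drug exposure were grown to exponential phase in YPD with 1% glucose and adjusted to OD599 0.1. Undiluted and 10-fold serially diluted cultures were spotted onto YPD plates containing calcofluor white, then incubated at 30°C for 72 h. Growth compared with no-drug control cells; triplicate.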

Pichia kudriavzevii [16] = assay: Antifungal activity against Candida krusei by NCCLS M27A broth microdilution method; assay type: functional
Candida albicans [17] = assay: Antifungal activity against Candida albicans by NCCLS M27A broth microdilution method; assay type: functional
Pichia kudriavzevii [18] = assay: Increase in susceptibility to SDS in Candida krusei isolate ATCC 6258 assessed as cell wall damage at 4 times MIC after 1 hr relative to control; assay type: functional, organism-based; in short: as §2
Candida parapsilosis [19] = assay: Fungicidal activity against Candida parapsilosis isolate S assessed as log reduction in bacterial count at 4 times MIC after drug exposure for 1 hr followed by washout measured after 48 hrs in the absence of drug by PAFE study; assay type: functional; conditions: Lodderomyces parapsilosis
In short: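 Inoculum about 1 x 10^5 to 5 x 10^5 CFU/ml in RPMI 1640 (MOPS, pH 7.0) with drug, shaken at 35°C for 1 h. Cells were then washed and centrifuged at 1,400 x g for 10 min (3 cycles) and resuspended in warm drug-free RPMI. Samples plated on SDA at 0, 2, 4, 8, 12, 24 and 48 h; CFU counted after 48 h at 35°C. Run twice per isolate; means.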

Candida albicans [20] = assay: Fungicidal activity against Candida albicans isolate 1 assessed as log reduction in bacterial count at 16 times MIC after drug exposure for 1 hr followed by washout measured after 48 hrs in the absence of drug by PAFE study; assay type: functional; in short: as §4
Candida parapsilosis [21] = assay: Increase in susceptibility to calcofluor white in Candida parapsilosis isolate A assessed as cell wall damage at 16 times MIC after 1 hr relative to control; assay type: functional, organism-based
In short: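 Candida given a 1-h anidulafungin pulse in MOPS-buffered RPMI 1640 (pH 7.0) at 35°C, washed three times by centrifugation, and regrown drug-free. Cells collected 8 h later, grown in YPD with 1% glucose to exponential phase, and set to OD599 0.1. Undiluted culture and 10-fold dilutions (4 µl) spotted on YPD plates with calcofluor white, then 30°C for 72 h. Triplicate; compared with no-drug cells.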

CCCCCOc1ccc(-c2ccc(-c3ccc(C(=O)N[C@H]4C[C@@H](O)[C@@H](O)NC(=O)[C@@H]5[C@@H](O)[C@@H](C)CN5C(=O)[C@H]([C@@H](C)O)NC(=O)[C@H]([C@H](O)[C@@H](O)c5ccc(O)cc5)NC(=O)[C@@H]5C[C@@H](O)CN5C(=O)[C@H]([C@@H](C)O)NC4=O)cc3)cc2)cc1 [ANIDULAFUNGIN] ({pTerphenylCO(4''-OnC5H11)}-[Orn(4R-OH,5R-OH)]T[Hyp][hTyr(3S-OH,4S-OH)]T[Pro(3S-OH,4S-Me)]; lactam 1-C)
log reduction (Candida albicans [1]): 2.14
Activity (Candida albicans [2]): Active
Time (Candida albicans [3]): 8 h
Activity (Candida albicans [4]): Active
log reduction (Nakaseomyces glabratus [5]): 1.8 log CFU/ml
log reduction (Nakaseomyces glabratus [6]): 3.44 log CFU/ml
MIC90 [7]: 2 µg/mL (≈ 1.75 µM)
log reduction (Candida albicans [8]): 1.55
log reduction (Nakaseomyces glabratus [9]): 3.36
Time (Nakaseomyces glabratus [10]): 8 h
inhibition (INH) (Candida albicans [11]): 37%
log reduction (Candida parapsilosis [12]): 1.32 log CFU/ml
MIC (Candida albicans [13]): 0.03 µg/mL (≈ 0.0263 µM)
Activity (Pichia kudriavzevii [14]): Active
Activity (Nakaseomyces glabratus [15]): Active
MIC90 (Pichia kudriavzevii [16]): 0.06 µg/mL (≈ 0.0526 µM)
MIC90 (Candida albicans [17]): 0.06 µg/mL (≈ 0.0526 µM)
Activity (Pichia kudriavzevii [18]): Active
log reduction (Candida parapsilosis [19]): 2.17
log reduction (Candida albicans [20]): 2.64
Activity (Candida parapsilosis [21]): Active
